Measured values pooled from the literature.
Protocols differ between the studies behind these lines. Values after ≈ are worked out from the molar mass of the structure shown.

SMILES	organism	test	system	conditions	endpoint	result
CCn1c(=O)c(-c2cc[nH]n2)cc2c(C)nc(N)nc21	Enterovirus A	viral replication, inhibitor, qPCR	RD, EV71	–	IC50	158 nM
OC(Cn1cncn1)(Cn1cncn1)c1ccc(F)cc1F	Pichia kudriavzevii	microbial growth, broth dilution	ATCC6258	48 h	MIC	0.7 µg/mL (≈ 2.29 µM)
C#CCON=C1C=CC(=C(C#N)c2ccccc2)C=C1	Pichia kudriavzevii	microbial killing, broth dilution	ATCC14243	48 h	MFC	64 µg/mL (≈ 246 µM)
CC1=C(Cn2cncn2)C(=O)c2ccccc2C1=O	Schistosoma mansoni	parasite growth	–	72 h, larva	IC50	900 nM
O=C(Nc1ccc(Cl)cc1)c1ccc(COC(Cn2ccnc2)c2ccc(Cl)cc2Cl)cc1 (stereo not drawn)	Pichia kudriavzevii	microbial growth, broth dilution	–	–	MIC80	0.125 µg/mL (≈ 0.25 µM)
COc1cc(NC(=O)Cn2ccc3ccc(-c4nnc(C)o4)cc32)cc(OC)c1OC	Plasmodium knowlesi	parasite growth, SYBR Green	–	30 h, blood stage	EC50	200 to 660 nM
CC1=C(Cc2cn(CCO)nn2)C(=O)c2ccccc2C1=O	Schistosoma mansoni	parasite growth	–	72 h, larva	IC50	1440 nM
O=C(Nc1cccc2ccccc12)c1ccc(COC(Cn2ccnc2)c2ccc(Cl)cc2Cl)cc1 (stereo not drawn)	Pichia kudriavzevii	microbial growth, broth dilution	–	–	MIC80	16 µg/mL (≈ 31 µM)
CC1=C(Cn2cc(CN3CCN(C(=O)OC(C)(C)C)CC3)nn2)C(=O)c2ccccc2C1=O	Schistosoma mansoni	parasite growth	–	72 h, larva	IC50	1500 nM
O=C(Nc1ccc(Br)cc1)c1ccc(COC(Cn2ccnc2)c2ccc(Cl)cc2Cl)cc1 (stereo not drawn)	Pichia kudriavzevii	microbial growth, broth dilution	–	–	MIC80	0.06 µg/mL (≈ 0.11 µM)
CC1=C(Cn2ccnc2[N+](=O)[O-])C(=O)c2ccccc2C1=O	Schistosoma mansoni	parasite growth	–	72 h, larva	IC50	1030 nM
O=C(Nc1ccc2ccccc2c1)c1ccc(COC(Cn2ccnc2)c2ccc(Cl)cc2Cl)cc1 (stereo not drawn)	Pichia kudriavzevii	microbial growth, broth dilution	–	–	MIC80	32 µg/mL (≈ 62 µM)
C#CCOC(=O)ON=C1C=CC(=C(C#N)c2ccccc2)C=C1	Pichia kudriavzevii	microbial growth, broth dilution	ATCC14243	48 h	MIC	16 µg/mL (≈ 52.6 µM)
O=C(Nc1ccc(F)cc1F)c1ccc(COC(Cn2ccnc2)c2ccc(Cl)cc2Cl)cc1 (stereo not drawn)	Pichia kudriavzevii	microbial growth, broth dilution	–	–	MIC80	0.03 µg/mL (≈ 0.0597 µM)
CCON=C1C=CC(=C(C#N)c2ccccc2)C=C1	Pichia kudriavzevii	microbial growth, broth dilution	ATCC14243	48 h	MIC	256 µg/mL (≈ 1020 µM)
O=C1/C(=C/c2ccc3ccccc3c2O)NC(=S)N1c1ccccc1	Fusarium solani	microbial growth, broth dilution	–	–	MIC	20 µg/mL (≈ 57.7 µM)
CC(=O)ON=C1C=CC(=C(C#N)c2ccccc2)C=C1	Pichia kudriavzevii	microbial growth, broth dilution	ATCC14243	48 h	MIC	16 µg/mL (≈ 60.5 µM)
O=C(Nc1cccc(Br)c1)c1ccc(COC(Cn2ccnc2)c2ccc(Cl)cc2Cl)cc1 (stereo not drawn)	Pichia kudriavzevii	microbial growth, broth dilution	–	–	MIC80	0.06 µg/mL (≈ 0.11 µM)
CC1=C(Cn2cc(C(C)(C)O)nn2)C(=O)c2ccccc2C1=O	Schistosoma mansoni	parasite growth	–	72 h, larva	IC50	1050 nM
O=C(Nc1cccc(Cl)c1)c1ccc(COC(Cn2ccnc2)c2ccc(Cl)cc2Cl)cc1 (stereo not drawn)	Pichia kudriavzevii	microbial growth, broth dilution	–	–	MIC80	0.25 µg/mL (≈ 0.499 µM)
CC1=C(Cn2cnc([N+](=O)[O-])n2)C(=O)c2ccccc2C1=O	Schistosoma mansoni	parasite growth	–	72 h, larva	IC50	860 nM
C=CC(=O)ON=C1C=CC(=C(C#N)c2ccccc2)C=C1	Pichia kudriavzevii	microbial killing, broth dilution	ATCC14243	48 h	MFC	16 µg/mL (≈ 57.9 µM)
CC1=C(Cn2ccnn2)C(=O)c2ccccc2C1=O	Schistosoma mansoni	parasite growth	–	72 h, larva	IC50	1050 nM
N#CC(=C1C=CC(=NOC(=O)OCc2ccccc2)C=C1)c1ccccc1	Pichia kudriavzevii	microbial growth, broth dilution	ATCC14243	48 h	MIC	128 µg/mL (≈ 359 µM)
